Variants at the floor of the assay were thinned out.
B1: tRNA (parent)
chain: GUUCCGUUGGCGUAAUGGUAACGCGUCUCCCUCCUAAGGAGAAGACUGCGGGUUCGAGUCCCGUACGGAACG

Variants of: B1
Test: yeast fitness relative to wild type (ratio to wild type); higher = fitter; tRNA-Arg(CCU), competitive growth, 37 C, YPD
Summary of the method: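 Variants of the tRNA-Arg(CCU) gene, chemically synthesised with a 3% per-site mutation rate at 69 sites, were placed at the native genomic locus in Saccharomyces cerevisiae. The pooled strains were competed in YPD at 37°C for 24 hours in six parallel replicates. Gene amplicons from the start population and from each end population were read by 100-nucleotide paired-end sequencing. Darwinian fitness relative to wild type came from changes in genotype frequencies; genotypes needed ≥ 100 starting reads, and estimates < 0.5 were set to 0.5.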

Row | Variant | yeast fitness
1 | U2A G6C G38A G68A | ≤ 0.5
2 | U2A G39C A70G | ≤ 0.5
3 | U2A G52A C61A | ≤ 0.5
4 | U2A C33U C34U G38A G51A C55A A65U | ≤ 0.5
5 | U2C A40G U54A | ≤ 0.5
6 | U2A U8A C34A A65U | ≤ 0.5
7 | U2A G23C C27U C31G A42C C61U | ≤ 0.5
8 | U2A A20C G68A | 0.719
9 | U2A G23A C29G C49U | 0.575
10 | U2A C31A | 0.815
11 | U2A C31U | 0.921
12 | U2A C31G | 0.864
13 | U2A G6A | 0.775
14 | U2A C5U C66U | 0.661
15 | U2A G23A G68U | ≤ 0.5
16 | U2C A20C G68A | 0.614
17 | U2A C5G G41A A43U U54G A57U | ≤ 0.5
18 | U2A G6C A37U | ≤ 0.5
19 | U2A G41A | 0.773
20 | U2A C24U U47C C60U | ≤ 0.5
21 | U2A A21G A36G G44C U59G | ≤ 0.5
22 | U2A C4G C55A | 0.57
23 | U2A C4U | 0.965
24 | U2A C5G U64A | ≤ 0.5

Row | Variant | yeast fitness
25 | U2A U8C A15G | 0.667
26 | U2C A14G G18A U32A U59A | ≤ 0.5
27 | U2A C11G C27G U54A | ≤ 0.5
28 | U2A G9A A37G G58A | ≤ 0.5
29 | U2C A15U C30G C55U | 0.666
30 | U2A C46U A65G | 0.592
31 | U2A C33A C34U G56A | 0.542
32 | U2A C5A U16C C30A | ≤ 0.5
33 | U2A A69C | 0.959
34 | U2A A69U | 0.874
35 | U2A G67U | 0.824
36 | U2A U13A U35G | ≤ 0.5
37 | U2A A14G | 0.891
38 | U2A G9A C49A | ≤ 0.5
39 | U2A | 0.988
40 | U2C | 1
41 | U2A U16G G18C | 0.614
42 | U2C A15U A20U A69U | ≤ 0.5
43 | U2A A20U U35C | ≤ 0.5
44 | U2A C11G C30A G44U A57G | ≤ 0.5
45 | U2C A20U G38C | ≤ 0.5
46 | U2A A20G G58C | 0.973
47 | U2A G25C A70G | 0.568
48 | U2A C46A G58A | 0.622

Row | Variant | yeast fitness
49 | U2A U16C C30A A43C | ≤ 0.5
50 | U2A U13A A20C G44C C66U | ≤ 0.5
51 | U2A A21G C24A | ≤ 0.5
52 | U2A C11G C31G | 0.6
53 | U2A U7A | 0.666
54 | U2A C5U | 0.906
55 | U2A C5G | 0.728
56 | U2A A57U | 0.663
57 | U2C A15C C29U | ≤ 0.5
58 | U2A A45G | 1.09
59 | U2A A45U | 0.863
60 | U2A A37U U53A C62U | ≤ 0.5
61 | U2A G17A A45G | 0.587
62 | U2C A14C U19A | 0.595
63 | U2A A20C C66U | 0.753
64 | U2A G48A G50C U59C C60A | ≤ 0.5
65 | U2A A15U G38C G39A A43C C60G A65C | ≤ 0.5
66 | U2A G25C A45U | 0.585
67 | U2A G9A C11U G51C C55U A69C A70U | ≤ 0.5
68 | U2A G41C U59A C61A C66U G68C | ≤ 0.5
69 | U2A U3G C29G C30G C46A | ≤ 0.5
70 | U2A U3G C29G C30G C46G | 0.612
71 | U2A G6A U28G | ≤ 0.5
72 | U2A C30U A42G C60G C62G A65G C66U | ≤ 0.5

Row | Variant | yeast fitness
73 | U2A C27U A36G | 0.578
74 | U2A C27U A36C | ≤ 0.5
75 | U2A U3C G18C C29G U54A | ≤ 0.5
76 | U2A U47G C66U | ≤ 0.5
77 | U2A U7A U54A | ≤ 0.5
78 | U2C A20U U28A G67U | 0.579
79 | U2C A14G G18A C33U C34U G39C | ≤ 0.5
80 | U2A U19G A20U U64C | ≤ 0.5
81 | U2A A21U C27U U28C C62G | ≤ 0.5
82 | U2A U3C C4U C61A G67C | 0.59
83 | U2A U7A A15U G56A | ≤ 0.5
84 | U2A U3C G18C A69U | ≤ 0.5
85 | U2A A43C C49U | 0.602
86 | U2A C4U U28A C30U | 0.56
87 | U2C A20U C62U | 0.571
88 | U2A C4G C55A C61G | ≤ 0.5
89 | U2A A20U | 0.732
90 | U2C A15C C60A | ≤ 0.5
91 | U2A U8A A42U G52C | ≤ 0.5
92 | U2C A40C A42U C49G C66G | ≤ 0.5
93 | U2A U3A U7A A57G | ≤ 0.5
94 | U2A G6A U16C U28A G50A | ≤ 0.5
95 | U2A C11U G17A U64G | ≤ 0.5
96 | U2A C4A U13C C31A C49G A57G | ≤ 0.5

Row | Variant | yeast fitness
97 | U2A C4U U8G C31A G44C A65G | ≤ 0.5
98 | U2A C34G A36G A43U | ≤ 0.5
99 | U2A U28C | 0.835
100 | U2A U3C G6A U26C G56A | ≤ 0.5
101 | U2A U32A A69C | 0.612
102 | U2A A40G A69U | 0.553
103 | U2A C11G A42U | ≤ 0.5
104 | U2A C31U A37U | ≤ 0.5
105 | U2A C66U | 0.739
106 | U2A C66G | 0.715
107 | U2A U7G A42G A45U G52A U64C A69U | ≤ 0.5
108 | U2C A14C U35C | ≤ 0.5
109 | U2A C24U | 0.95
110 | U2A C5A G9C U16C G25C G68C | 0.586
111 | U2A A14C A36G C66U | 0.639
112 | U2A G41A C66U | ≤ 0.5
113 | U2A C5G A40G | 0.564
114 | U2A U19G A70U | 0.68
115 | U2C A40C G52C | 0.528
116 | U2A C11G C34U A42U C49G | 0.788
117 | U2A G23A C29G | 0.666
118 | U2C A14G C31G G58A | ≤ 0.5
119 | U2A U7C G41A A42C G50C A70G | ≤ 0.5
120 | U2A C49U | 0.981

Row | Variant | yeast fitness
121 | U2A C34U G48A C60U | 0.602
122 | U2A G9A A20C C24U | ≤ 0.5
123 | U2A U16A G56C A57G | ≤ 0.5
124 | U2C A14G U47G | 0.593
125 | U2A C11A G38C C60A C66U | ≤ 0.5
126 | U2A G18C | 0.592
127 | U2A C5G C24U C30G G68A | ≤ 0.5
128 | U2A C11A C46U C49U | ≤ 0.5
129 | U2A G9A A20C C24U C61G | ≤ 0.5
130 | U2A C55U | 0.661
131 | U2A C55A | 0.714
132 | U2A G9A G23A C29G | ≤ 0.5
133 | U2A C61U | 0.768
134 | U2A C31G G39C A42G C49U C60G | ≤ 0.5
135 | U2C A20U U28A | ≤ 0.5
136 | U2A U16G C66G G68C | ≤ 0.5
137 | U2A A21U C29U A40U U53A C60A A65G | ≤ 0.5
138 | U2A A15G U16C A20C A21U U26C | 0.583
139 | U2A C11G A21G A65U | ≤ 0.5
140 | U2A A43U A57C C61U | 0.578
141 | U2A A20C C62U C66G | ≤ 0.5
142 | U2A U19G A65U | 0.644
143 | U2A U16C U28A G50A | ≤ 0.5
144 | U2A A42U G67C | ≤ 0.5

Row | Variant | yeast fitness
145 | U2A A20C G52A | 0.542
146 | U2A U3C C24G C33G C66U | ≤ 0.5
147 | U2C A40C G52C G67A | 0.56
148 | U2C A20U | 0.91
149 | U2A C4U A69U | 0.787
150 | U2C A14U A15G C30U C34U G51C C55U | 0.596
151 | U2A C24G A37C C66U | ≤ 0.5
152 | U2A A21G G44C U59G | ≤ 0.5
153 | U2C A14G G18A U32A G44A A65C | 0.539
154 | U2A G10A G17C U35C C55G | ≤ 0.5
155 | U2A G6C U7C G12A C30A G44A C66A | ≤ 0.5
156 | U2A A15C G58C A69U | ≤ 0.5
157 | U2A U8C A42U | 0.64
158 | U2C A15C U19C C22G U59C C60G | ≤ 0.5
159 | U2A A15G | 0.981
160 | U2A A14C C30U C34G G63A | 0.574
161 | U2A A70U | 1.06
162 | U2A A70G | 0.979
163 | U2A U13G U28A A36U A45U A57G | 0.59
164 | U2A G6C U7C A15U U35C G41A C60A A65U A69G | ≤ 0.5
165 | U2A A40U G48C | ≤ 0.5
166 | U2A U8A C33U A43U | ≤ 0.5
167 | U2C A40U | 1.05
